Test results: ChEMBL document CHEMBL1156239, “Synthesis, anticonvulsant and antimicrobial activities of some new 2-acetylnaphthalene derivatives” (Bioorg Med Chem, 2010)
Converted amounts (≈) assume the structure as drawn. The source made the active and inactive calls. The calls are words filed in the database; no cut-off is given here.

Key:
Rattus norvegicus [1] = assay: Neurotoxicity in Sprague-Dawley rat at 30 mg/kg, ip after 4 hrs by rotarod test; format: toxicity, organism-based; set-up: dose 30 mg/kg, route intraperitoneal; conditions: in vivo
Rattus norvegicus [2] = assay: Anticonvulsant activity in Sprague-Dawley rat assessed as inhibition of maximal electroshock-induced seizures at 30 mg/kg, ip; format: functional, organism-based; set-up: dose 30 mg/kg
Mus musculus [3] = assay: Anticonvulsant activity in CF1 mouse assessed as time to peak effect for inhibition of maximal electroshock-induced seizures at 23 mg/kg, ip after 1 hr; format: functional, organism-based; set-up: dose 23 mg/kg
Mus musculus [4] = assay: Anticonvulsant activity in CF1 mouse assessed as time to peak effect for inhibition of maximal electroshock-induced seizures at 35 mg/kg, ip after 2 hrs; format: functional, organism-based; set-up: dose 35 mg/kg
Mus musculus [5] = assay: Anticonvulsant activity in CF1 mouse assessed as time to peak effect for inhibition of maximal electroshock-induced seizures at 70 mg/kg, ip; format: functional; conditions: route intraperitoneal
Rattus norvegicus [6] = assay: Neurotoxicity in Sprague-Dawley rat assessed as time to peak effect at 50 mg/kg, ip after 2 to 6 hrs by rotarod test; format: toxicity, organism-based; set-up: dose 50 mg/kg, route intraperitoneal; conditions: in vivo
Mus musculus [7] = assay: Anticonvulsant activity in CF1 mouse assessed as time to peak effect for inhibition of maximal electroshock-induced seizures at 70 mg/kg, ip after 4 hrs; format: functional, organism-based; set-up: dose 70 mg/kg
Mus musculus [8] = assay: Neurotoxicity in CF1 mouse assessed as time to peak effect for ability to grasp rotarod at 150 mg/kg, ip by rotarod test; format: toxicity, organism-based; set-up: dose 150 mg/kg, route intraperitoneal; conditions: in vivo
Mus musculus [9] = assay: Neurotoxicity in CF1 mouse assessed as time to peak effect muscle spasms at 150 mg/kg, ip by rotarod test; format: toxicity, organism-based, Muscle tissue; set-up: dose 150 mg/kg, route intraperitoneal; conditions: in vivo
Mus musculus [10] = assay: Neurotoxicity in CF1 mouse assessed as time to peak effect at 150 mg/kg, ip after 1 to 2 hrs by rotarod test; format: toxicity, organism-based; set-up: dose 150 mg/kg, route intraperitoneal; conditions: in vivo
Rattus norvegicus [11] = assay: Neurotoxicity in Sprague-Dawley rat assessed as time to peak effect at 75 mg/kg, ip by rotarod test; format: toxicity, organism-based; set-up: dose 75 mg/kg, route intraperitoneal; conditions: in vivo
Mus musculus [12] = assay: Anticonvulsant activity in ip dosed CF1 mouse assessed as inhibition of maximal electroshock-induced seizures after 0.5 hrs; format: functional
Rattus norvegicus [13] = assay: Neurotoxicity in ip dosed Sprague-Dawley rat after 0.5 hrs by rotarod test; format: toxicity, organism-based; conditions: in vivo
[14] = Therapeutic index, ratio of TD50 for Sprague-Dawley rat to ED50 for Sprague-Dawley rat
Summary of the method: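 Ratio of TD50 to ED50, both from ip dosing at the time of peak effect, with groups of at least 8 per dose and Finney probit analysis. […] Toxicity was read by rotarod in mice and by positional sense, gait and stance in rats.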

Mus musculus [15] = assay: Anticonvulsant activity in ip dosed CF1 mouse assessed as inhibition of ScM-induced seizures after 5 hrs; format: functional
Rattus norvegicus [16] = assay: Anticonvulsant activity in rat assessed as inhibition of hippocampal kindle-stimulated seizures at 300 mg/kg, ip; format: functional, organism-based; set-up: dose 300 mg/kg; conditions: Hippocampus
Summary of the method: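 Hippocampal kindled rat model; single animal given 300 mg/kg ip.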

Staphylococcus aureus = assay: Antibacterial activity against Staphylococcus aureus ATCC 25923 after 24 hrs by broth microdilution method; format: functional; conditions: ATCC 25923, 24 h
Summary of the method: (§1)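 Broth microdilution in Mueller Hinton broth; compound stocks in DMSO, diluted into test medium. Plates incubated at 35 °C and read visually after 24 h. MIC taken as lowest concentration preventing visible growth. Ampicillin reference.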

Escherichia coli = assay: Antibacterial activity against Escherichia coli ATCC 25922 after 24 hrs by broth microdilution method; format: functional; conditions: ATCC 25922, 24 h; summary of the method: as §1
Pseudomonas aeruginosa = assay: Antibacterial activity against Pseudomonas aeruginosa ATCC 27853 after 24 hrs by broth microdilution method; format: functional; conditions: ATCC 27853, 24 h; summary of the method: as §1
Pichia kudriavzevii = assay: Antifungal activity against Candida krusei ATCC 6258 after 48 hrs by broth microdilution method; format: functional; conditions: ATCC 6258, 48 h
Candida parapsilosis = assay: Antifungal activity against Candida parapsilosis ATCC 22019 after 48 hrs by broth microdilution method; format: functional; conditions: Lodderomyces parapsilosis, ATCC 22019, 48 h
Mus musculus [17] = assay: Anticonvulsant activity in CF1 mouse assessed as inhibition of maximal electroshock-induced seizures at 30 mg/kg, ip after 0.5 hrs; format: functional, organism-based; set-up: dose 30 mg/kg
Summary of the method: (§2)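 Male albino CF#1 mice (18–25.5 g), compound suspended in 0.5% methylcellulose, given ip 0.5 h or 4 h before test. Eyes treated with 0.5% tetracaine HCl in saline; corneal-type MES at 60 Hz, 50 mA for 0.2 s; protection scored as animals protected/tested.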

Mus musculus [18] = assay: Anticonvulsant activity in CF1 mouse assessed as inhibition of maximal electroshock-induced seizures at 100 mg/kg, ip after 0.5 hrs; format: functional, organism-based; set-up: dose 100 mg/kg; summary of the method: as §2
Mus musculus [19] = assay: Anticonvulsant activity in CF1 mouse assessed as inhibition of maximal electroshock-induced seizures at 300 mg/kg, ip after 0.5 hrs; format: functional, organism-based; set-up: dose 300 mg/kg; summary of the method: as §2
Mus musculus [20] = assay: Anticonvulsant activity in CF1 mouse assessed as inhibition of maximal electroshock-induced seizures at 30 mg/kg, ip after 4 hrs; format: functional, organism-based; set-up: dose 30 mg/kg; summary of the method: as §2
Mus musculus [21] = assay: Neurotoxicity in CF1 mouse assessed as ability to grasp rotarod at 300 mg/kg, ip after 0.5 hrs by rotarod test; format: toxicity, organism-based; set-up: dose 300 mg/kg, route intraperitoneal; conditions: in vivo
Summary of the method: (§3)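 Male albino CF#1 mice (18–25.5 g) dosed ip with compound suspended in 0.5% methylcellulose, 0.5 h or 4 h before testing; neurotoxicity assessed by rotarod, scored as number toxic/number tested.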

Mus musculus [22] = assay: Neurotoxicity in CF1 mouse assessed as hyperactivity at 300 mg/kg, ip after 0.5 hrs by rotarod test; format: toxicity, organism-based; set-up: dose 300 mg/kg, route intraperitoneal; conditions: in vivo
Mus musculus [23] = assay: Neurotoxicity in CF1 mouse at 30 mg/kg, ip after 4 hrs by rotarod test; format: toxicity, organism-based; set-up: dose 30 mg/kg, route intraperitoneal; conditions: in vivo; summary of the method: as §3
Mus musculus [24] = assay: Neurotoxicity in CF1 mouse at 100 mg/kg, ip after 4 hrs by rotarod test; format: toxicity, organism-based; set-up: dose 100 mg/kg, route intraperitoneal; conditions: in vivo; summary of the method: as §3
Rattus norvegicus [25] = assay: Anticonvulsant activity in Sprague-Dawley rat assessed as inhibition of maximal electroshock-induced seizures at 30 mg/kg, po after 0.25 hrs; format: functional, organism-based; set-up: dose 30 mg/kg
Summary of the method: (§4)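 Male albino Sprague-Dawley rats (105–130 g) given a single oral 30 mg/kg dose suspended in 0.5% methylcellulose; MES (60 Hz, 150 mA, 0.2 s, tetracaine-anesthetized eyes) at 0.25, 0.5, 1, 2 and 4 h; 4 rats per time point; scored protected/tested.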

Rattus norvegicus [26] = assay: Anticonvulsant activity in Sprague-Dawley rat assessed as inhibition of maximal electroshock-induced seizures at 30 mg/kg, po after 1 hr; format: functional, organism-based; set-up: dose 30 mg/kg; summary of the method: as §4
Rattus norvegicus [27] = assay: Anticonvulsant activity in Sprague-Dawley rat assessed as inhibition of maximal electroshock-induced seizures at 30 mg/kg, po after 2 hrs; format: functional, organism-based; set-up: dose 30 mg/kg; summary of the method: as §4
Rattus norvegicus [28] = assay: Neurotoxicity in Sprague-Dawley rat at 30 mg/kg, po after 0.25 hrs by rotarod test; format: toxicity, organism-based; set-up: dose 30 mg/kg, route oral; conditions: in vivo
Rattus norvegicus [29] = assay: Neurotoxicity in Sprague-Dawley rat at 30 mg/kg, po after 0.5 hrs by rotarod test; format: toxicity, organism-based; set-up: dose 30 mg/kg, route oral; conditions: in vivo
Rattus norvegicus [30] = assay: Neurotoxicity in Sprague-Dawley rat at 30 mg/kg, po after 1 hr by rotarod test; format: toxicity, organism-based; set-up: dose 30 mg/kg, route oral; conditions: in vivo
Rattus norvegicus [31] = assay: Neurotoxicity in Sprague-Dawley rat at 30 mg/kg, po after 2 hrs by rotarod test; format: toxicity, organism-based; set-up: dose 30 mg/kg, route oral; conditions: in vivo
Rattus norvegicus [32] = assay: Neurotoxicity in Sprague-Dawley rat at 30 mg/kg, ip after 0.25 hrs by rotarod test; format: toxicity, organism-based; set-up: dose 30 mg/kg, route intraperitoneal; conditions: in vivo
Rattus norvegicus [33] = assay: Neurotoxicity in Sprague-Dawley rat at 30 mg/kg, ip after 0.5 hrs by rotarod test; format: toxicity, organism-based; set-up: dose 30 mg/kg, route intraperitoneal; conditions: in vivo
Rattus norvegicus [34] = assay: Neurotoxicity in Sprague-Dawley rat at 30 mg/kg, ip after 1 hr by rotarod test; format: toxicity, organism-based; set-up: dose 30 mg/kg, route intraperitoneal; conditions: in vivo
Rattus norvegicus [35] = assay: Neurotoxicity in Sprague-Dawley rat at 30 mg/kg, ip after 2 hrs by rotarod test; format: toxicity, organism-based; set-up: dose 30 mg/kg, route intraperitoneal; conditions: in vivo

## CC(C)CC(=O)OC(Cn1ccnc1)c1ccc2ccccc2c1 (stereo not given)
Rattus norvegicus [1]
  Activity: Non-toxic
Rattus norvegicus [2]
  inhibition: Active
Mus musculus [3]
  Activity: inactive
Mus musculus [4]
  Activity: inactive
Mus musculus [5]
  Time: 0.5 h
Rattus norvegicus [6]
  Activity: Non-toxic
Mus musculus [7]
  Activity: inactive
Mus musculus [8]
  Time: 0.25 h
Mus musculus [9]
  Time: 0.25 h
Mus musculus [10]
  Activity: Not Active
Rattus norvegicus [11]
  Time: 0.5 h
Mus musculus [12]
  ED50: 38.5 mg/kg
Rattus norvegicus [13]
  ED50: 56.36 mg/kg
[14]
  selectivity ratio: 2.76
Mus musculus [15]
  ED50: > 138 mg/kg
Rattus norvegicus [16]
  inhibition: inactive
Staphylococcus aureus
  MIC: 8 µg/mL (≈ 24.8 µM)
Escherichia coli
  MIC: > 1020 µg/mL
Pseudomonas aeruginosa
  MIC: > 1020 µg/mL
Pichia kudriavzevii
  MIC: 128 µg/mL (≈ 397 µM)
Candida parapsilosis
  MIC: 64 µg/mL (≈ 199 µM)
Mus musculus [17]
  inhibition: inactive
Mus musculus [18]
  inhibition: Active
Mus musculus [19]
  inhibition: Active
Mus musculus [20]
  inhibition: inactive
Mus musculus [21]
  Activity: Toxic
Mus musculus [22]
  Activity: Toxic
Mus musculus [23]
  Activity: Non-toxic
Mus musculus [24]
  Activity: Non-toxic
Rattus norvegicus [25]
  inhibition: inactive
Rattus norvegicus [26]
  inhibition: inactive
Rattus norvegicus [27]
  inhibition: inactive
Rattus norvegicus [28]
  Activity: Non-toxic
Rattus norvegicus [29]
  Activity: Non-toxic
Rattus norvegicus [30]
  Activity: Non-toxic
Rattus norvegicus [31]
  Activity: Non-toxic
Rattus norvegicus [32]
  Activity: Non-toxic
Rattus norvegicus [33]
  Activity: Non-toxic
Rattus norvegicus [34]
  Activity: Non-toxic
Rattus norvegicus [35]
  Activity: Non-toxic
